Source: ChEMBL document CHEMBL1121802, “Imine analogues of tricyclic antidepressants” (1981)

Key:
Format in all cases: functional
Mus musculus [1] = assay: The effect on 24-hour mortality in mice following oral administration
Mus musculus [2] = assay: The effect on ataxia in mice following oral administration
Outline: (§1)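 Observed at 0.5, 2, 5 and 24 h for ataxia (abnormal gait/imprecise movement), pupil diameter (dissecting microscope, 20×, micrometer), excitement (spontaneous running/jumping) and electroshock protection (corneal electrodes at 2 and 5 h). ED50 by Thompson method.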

Mus musculus [3] = assay: Antidepressant activity by determining the reversal of tetrabenazine-induced ptosis upon oral administration
Outline: (§2)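 Mice given test drug orally; 30 min later challenged with tetrabenazine (methanesulfonate) 32 mg/kg ip in 0.05 M KCl pH 2.0. Scored 1 h after test drug for exploratory activity and ptosis; ptosis antagonism = lid closure <50% in both eyes exactly 2 s after placing mouse facing observer. ED50 calculated by Thompson method.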

Mus musculus [4] = assay: Antidepressant activity by determining the decreased exploratory activity in mice upon oral administration; outline: as §2
Mus musculus [5] = assay: The effect on electroshock protection in mice following oral administration; outline: as §1
Mus musculus [6] = assay: The effect on excitement was measured in mice following oral administration; outline: as §1
Mus musculus [7] = assay: Effect on pupil dilation was measured in mice upon oral administration; outline: as §1
Mus musculus [8] = assay: Compound was tested for antidepressant activity by determining the decreased exploratory activity in mice upon oral administration; 2.6-28; outline: as §2
Mus musculus [9] = assay: Compound was tested for antidepressant activity by determining the reversal of tetrabenazine-induced ptosis upon oral administration; 48-203; outline: as §2
Mus musculus [10] = assay: Compound was tested for antidepressant activity by determining the reversal of tetrabenazine-induced ptosis upon oral administration; 2.0-3.1; outline: as §2
Mus musculus [11] = assay: Compound was tested for antidepressant activity by determining the decreased exploratory activity in mice upon oral administration; 4.2-9.7; outline: as §2
Mus musculus [12] = assay: Compound was tested for antidepressant activity by determining the reversal of tetrabenazine-induced ptosis upon oral administration; 11-29; outline: as §2
Mus musculus [13] = assay: compound was tested for antidepressant activity by determining the decreased exploratory activity in mice upon oral administration; […]
Outline: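 Mice got the test drug, then 30 min later tetrabenazine (as methanesulfonate) 32 mg/kg ip, dissolved in 0.20 mL of 0.05 M KCl at pH 2.0. One hour after test drug (30 min after tetrabenazine), animals were scored for exploratory activity and ptosis. Reversal of the tetrabenazine-induced decrease in exploration was the read-out.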

Mus musculus [14] = assay: Compound was tested for antidepressant activity by determining the reversal of tetrabenazine-induced ptosis upon oral administration; 6-20; outline: as §2
Mus musculus [15] = assay: Compound was tested for antidepressant activity by determining the decreased exploratory activity in mice upon oral administration; 8-58; outline: as §2
Mus musculus [16] = assay: Compound was tested for antidepressant activity by determining the reversal of tetrabenazine-induced ptosis upon oral administration; 0.8-2.6; outline: as §2
Mus musculus [17] = assay: Compound was tested for antidepressant activity by determining the decreased exploratory activity in mice upon oral administration; 4.1-12; outline: as §2
Mus musculus [18] = assay: Compound was tested for antidepressant activity by determining the reversal of tetrabenazine-induced ptosis upon oral administration; 0.3-1.2; outline: as §2
Mus musculus [19] = assay: Compound was tested for antidepressant activity by determining the decreased exploratory activity in mice upon oral administration; 1.2-5.5; outline: as §2
Mus musculus [20] = assay: Compound was tested for antidepressant activity by determining the reversal of tetrabenazine-induced ptosis upon oral administration; 0.17-0.37; outline: as §2
Mus musculus [21] = assay: Compound was tested for antidepressant activity by determining the decreased exploratory activity in mice upon oral administration; 0.4-1.1; outline: as §2
Mus musculus [22] = assay: Compound was tested for antidepressant activity by determining the decreased exploratory activity in mice upon oral administration; outline: as §2

| SMILES | ED50 (Mus musculus [1]) [mg/kg] | ED50 (Mus musculus [2]) [mg/kg] | ED50 (Mus musculus [3]) [mg/kg] | ED50 (Mus musculus [4]) [mg/kg] | ED50 (Mus musculus [5]) [mg/kg] | ED50 (Mus musculus [6]) [mg/kg] | ED50 (Mus musculus [7]) [mg/kg] | other results |
| --- | --- | --- | --- | --- | --- | --- | --- | --- |
| CN(C)CCCN=c1c2ccccc2oc2ccccc12 | 300 | 60 | > 125 | > 125 | > 324 | > 324 | > 324 |  |
| CNCCN=C1c2ccccc2CCc2ccccc21 | 200 | 36 | < 5 |  | > 324 | > 324 | 60 | ED50 (Mus musculus [8]): 8.5 mg/kg |
| CN(C)CCC/N=C1\c2ccccc2CS(=O)(=O)c2ccccc21 | 20 | 200 | > 125 | > 125 | > 324 | > 324 | 20 |  |
| CN(C)CCC/N=C1\c2ccccc2CSc2ccccc21 | 60 | 60 | > 81 | 81 | > 324 | > 324 | 60 |  |
| CN(C)CCC/N=C1\c2ccccc2COc2ccccc21 | 200 | 20 |  | > 125 | > 324 | > 324 | 20 | ED50 (Mus musculus [9]): 99 mg/kg |
| CN(C)CCN=C1c2ccccc2C2C(Cl)C2c2ccccc21 (centres undefined) | > 324 | 200 | > 125 | > 125 | > 324 | > 324 | 200 |  |
| CN(C)CCN=c1c2ccccc2ccc2ccccc12 | 36 | 4 |  |  | > 324 | 7 | 4 | ED50 (Mus musculus [10]): 2.5 mg/kg; ED50 (Mus musculus [11]): 6.4 mg/kg |
| NCCN=C1c2ccccc2CCc2ccccc21 | 200 | 100 |  |  | 200 | > 324 | 200 | ED50 (Mus musculus [12]): 18 mg/kg; ED50 (Mus musculus [13]): 56 mg/kg |
| CN(C)CCN=c1c2ccccc2sc2ccccc12 | 300 | 60 |  |  | > 324 | > 324 | 36 | ED50 (Mus musculus [14]): 11 mg/kg; ED50 (Mus musculus [15]): 22 mg/kg |
| CN(C)CCN=C(c1ccccc1)c1ccccc1 | > 324 | 36 | > 81 | > 81 | > 200 | > 324 | > 324 |  |
| CCN(CC)CCN=C1c2ccccc2C2CC2c2ccccc21 (centres undefined) | 200 | 36 |  |  | 100 | > 324 | 36 | ED50 (Mus musculus [16]): 1.4 mg/kg; ED50 (Mus musculus [17]): 6.9 mg/kg |
| CNCCN=C1c2ccccc2C2CC2c2ccccc21 (centres undefined) | 300 | 36 |  |  | 300 | > 324 | 60 | ED50 (Mus musculus [18]): 0.6 mg/kg; ED50 (Mus musculus [19]): 2.6 mg/kg |
| CN(C)CCN=C1c2ccccc2C2CC2c2ccccc21 (centres undefined) | > 324 | 20 |  |  | > 324 | 60 | 20 | ED50 (Mus musculus [20]): 0.25 mg/kg; ED50 (Mus musculus [21]): 0.7 mg/kg |
| CCNCCN=C1c2ccccc2CCc2ccccc21 | 36 | 20 | > 125 | > 125 | 60 | > 324 | 20 |  |
| CN(C)CCNC1c2ccccc2CCc2ccccc21 | 200 | 20 | > 125 |  | 60 | > 324 | 20 | ED50 (Mus musculus [22]): > 125 mg/kg |
| CN(C)CCC=C1c2ccccc2COc2ccccc21 [DOXEPIN] | 232 | 23 | 5.9 |  | 62 | > 324 | 56 | ED50 (Mus musculus [22]): 27 mg/kg |
| CN(C)CCCN1c2ccccc2CCc2ccccc21 [IMIPRAMINE] | 305 | 62 | 0.9 |  | 209 | > 324 | 198 | ED50 (Mus musculus [22]): 2.2 mg/kg |
